According to article PMC3951241 (Journal of medicinal chemistry, 2013):
Read-outs that look alike come from different tables or passages of the source.

Columns and labels:
tadpoles [1] = experiment: Tadpole loss of righting reflex; format: in vivo; details: for EC50: read-out: Tadpole LSR EC50; for tadpole LRR EC50: loss of righting reflex, None = no effect at 10 μM; for tadpole LRR EC50 / Tadpole LSR EC50: ± SEM; for Tadpole LSR EC50: loss of swimming reflex, None = all animals had a swimming response at 10 μM test compound
[2] = system: picrotoxin binding site on the heterogeneous GABAA receptors found in rat brain membranes; experiment: [35S]TBPS displacement from rat brain membranes; details: comparison of IC50 values
[3] = target: rat wild type α1β2γ2L GABAA receptors (Rattus norvegicus, UniProt P62813+P63138); experiment: Single-channel recordings in HEK 293 cells; format: cell-based; details: 50 μM GABA + 20 μM compound; for OT long, mean duration of the longest-lived intracluster open time component: 4-7 patches
Method in brief: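 Single-channel currents from the rat wild-type α1β2γ2L GABAA receptor, activated by 50 μM GABA alone (control) or with 20 μM test compound; 4-7 patches per condition. Intracluster open-time histograms were fitted to sums of two or three exponentials, and closed-time histograms to three. Mean duration and fraction of the longest open component, and fraction of the longest closed component, were analysed statistically.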

mice [4] = experiment: Anesthesia; format: in vivo, mouse; details: tail vein injection
Method in brief: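 Mice received test compound by tail vein injection, dissolved in 22.5% aqueous 2-(hydroxypropyl)-β-cyclodextrin. Lower doses were made by serial dilution of the 8 mg/kg stock solution with 0.9% saline. Anesthesia was scored as loss of righting reflex (LRR), and LRR duration was recorded at each dose.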

tadpoles [5] = details: cited from earlier work
mice [6] = details: tail vein injection, previously found ref 15, cited from earlier work

For `CO[C@@H]1C[C@]2(C)[C@H](CC[C@@H]3[C@@H]2CC[C@@]2(C)C(=O)CC[C@@H]32)C[C@H]1O` (single isomer, unassigned) [ent-2, (2α,3β,5β,8α,9β,10α,13α,14β)-3-Hydroxy-2-methoxyandrostan-17-one], the EC50 (tadpoles [1]) was > 10 µM and the “fold decrease in [35S]TBPS displacement potency relative to ent-1” value [2] was “about 21 fold”.

With `C[C@@]12CC[C@H]3[C@@H](CC[C@@H]4C[C@@H](O)CC[C@]43C)[C@@H]1CC(=O)C2` (single isomer, unassigned) [ent-7, (3β,5β,8α,9β,10α,13α,14β)-3-Hydroxyandrostan-16-one] the “fold lower tadpole LRR EC50 relative to ent-1” value (tadpoles [1]; comparison of EC50 values) was “~ three”, the “fold lower tadpole LSR EC50 relative to ent-1” value (tadpoles [1]; comparison of EC50 values) was “~ three” and the “fold increase in [35S]TBPS displacement potency relative to ent-1” value [2] was “about four”. The “OT long, mean duration of the longest-lived intracluster open time component” value (shortened to “OT long, mean duration”) [3] was 12.4 ± 3.4 ms, the “closed time, first listed component, duration” value ([3]; sample patch of Figure 3) was 0.27 ms and the “closed time, first listed component, fraction” value ([3]; sample patch of Figure 3) was 71%. For the same compound, the “closed time, second listed component, duration” value ([3]; sample patch of Figure 3) was 2.1 ms, the “closed time, second listed component, fraction” value ([3]; sample patch of Figure 3) was 24% and the “closed time, third listed component, duration” value ([3]; sample patch of Figure 3) was 25.0 ms. The “closed time, third listed component, fraction” value ([3]; sample patch of Figure 3) was 5%, the “open time, first listed component, duration” value ([3]; sample patch of Figure 3) was 0.64 ms and the “open time, first listed component, fraction” value ([3]; sample patch of Figure 3) was 39%. For the same compound, the “open time, second listed component, duration” value ([3]; sample patch of Figure 3) was 10.9 ms, the “open time, second listed component, fraction” value ([3]; sample patch of Figure 3) was 61% and the “duration of LRR in mice” value (mice [4]; 8 mg/kg) was “about 3 min”. The “duration of LRR in mice” value (mice [4]; 16 mg/kg) was “about 7 min”.

For `CO[C@@H]1C[C@]2(C)[C@H](CC[C@H]3[C@@H]4CC(=O)C[C@]4(C)CC[C@@H]32)C[C@H]1O` (single isomer, unassigned) [ent-8, (2α,3β,5β,8α,9β,10α,13α,14β)-3-Hydroxy-2-methoxyandrostan-16-one], the “fold higher tadpole LRR EC50 relative to ent-7” value (tadpoles [1]; comparison of EC50 values) was “~ five”, the “fold higher tadpole LSR EC50 relative to ent-7” value (tadpoles [1]; comparison of EC50 values) was “~ five” and the “fold decrease in [35S]TBPS displacement potency relative to ent-7” value [2] was “about 37 fold”.

For `CO[C@H]1[C@H]2CC[C@H]3[C@@H]4CC(=O)C[C@]4(C)CC[C@@H]3[C@]2(C)CC[C@@H]1O` (single isomer, unassigned) [ent-9, (3β,4α,5β,8α,9β,10α,13α,14β)-3-Hydroxy-4-methoxyandrostan-16-one], the “OT long, mean duration” value [3] was 17.7 ± 6.6 ms, the “closed time, first listed component, duration” value ([3]; sample patch of Figure 3) was 0.24 ms and the “closed time, first listed component, fraction” value ([3]; sample patch of Figure 3) was 67%. The “closed time, second listed component, fraction” value ([3]; sample patch of Figure 3) was 28%, the “closed time, third listed component, duration” value ([3]; sample patch of Figure 3) was 14.3 ms and the “closed time, third listed component, fraction” value ([3]; sample patch of Figure 3) was 6%. For the same compound, the “open time, first listed component, duration” value ([3]; sample patch of Figure 3) was 0.80 ms, the “open time, first listed component, fraction” value ([3]; sample patch of Figure 3) was 52% and the “open time, second listed component, duration” value ([3]; sample patch of Figure 3) was 30.3 ms. The “open time, second listed component, fraction” value ([3]; sample patch of Figure 3) was 48%, the “duration of LRR in mice” value (mice [4]; 2 mg/kg (threshold dose)) was “about 1 min” and the “duration of LRR in mice” value (mice [4]; 4 mg/kg) was “about 5 min”. For the same compound, the “duration of LRR in mice” value (mice [4]; 8 mg/kg) was “about 9 min” and the “threshold dose for LRR in mice” value (mice [4]) was 2 mg/kg.

With `O=C1C[C@@H]2CC[C@H]3[C@@H](CC[C@@H]4C[C@@H](O)CC[C@H]43)[C@@H]2C1` (single isomer, unassigned) [ent-12, (3β,5β,8α,9β,10α,13α,14β)-3-Hydroxygonan-16-one] the “tadpole LRR EC50” value (tadpoles [1]) was “neither LRR nor LSR and None”, the “Tadpole LSR EC50” value (tadpoles [1]) was “neither LRR nor LSR and None” and the “OT long, mean duration” value [3] was 11.5 ± 3.3 ms. The “closed time, first listed component, duration” value ([3]; sample patch of Figure 3) was 0.25 ms, the “closed time, first listed component, fraction” value ([3]; sample patch of Figure 3) was 54% and the “closed time, second listed component, duration” value ([3]; sample patch of Figure 3) was 2.0 ms. The “closed time, second listed component, fraction” value ([3]; sample patch of Figure 3) was 24%, the “closed time, third listed component, duration” value ([3]; sample patch of Figure 3) was 27.8 ms and the “closed time, third listed component, fraction” value ([3]; sample patch of Figure 3) was 22%. The “open time, first listed component, duration” value ([3]; sample patch of Figure 3) was 0.29 ms, the “open time, first listed component, fraction” value ([3]; sample patch of Figure 3) was 29% and the “open time, second listed component, duration” value ([3]; sample patch of Figure 3) was 2.1 ms. The “open time, second listed component, fraction” value ([3]; sample patch of Figure 3) was 23%, the “open time, third listed component, duration” value ([3]; sample patch of Figure 3) was 13.2 ms and the “open time, third listed component, fraction” value ([3]; sample patch of Figure 3) was 48%.

In the case of `C[C@]12CC[C@@H](O)C[C@@H]1CC[C@@H]1[C@@H]2CC[C@]2(C)C(=O)CC[C@@H]12` [compound 1, Androsterone], the EC50 (tadpoles [5]; read-out: tadpole LRR EC50, loss of righting reflex, literature values ref 9) is listed as 3.38 ± 0.9 µM.

In the case of `CO[C@H]1C[C@@]2(C)[C@@H](CC[C@@H]3[C@@H]2CC[C@]2(C)C(=O)CC[C@@H]32)C[C@@H]1O` [compound 2, (2β,3α,5α)-3-Hydroxy-2-methoxyandrostan-17-one], the EC50 (tadpoles [1]) is reported as > 10 µM and the “fold decrease in [35S]TBPS displacement potency relative to steroid 1” value [2] is reported as “about five”.

With `CO[C@H]1[C@H](O)CC[C@]2(C)[C@H]3CC[C@]4(C)C(=O)CC[C@H]4[C@@H]3CC[C@@H]12` [compound 3, (3α,4β,5α)-3-Hydroxy-4-methoxyandrostan-17-one] the “tadpole LRR EC50” value (tadpoles [1]) was “None” and the “Tadpole LSR EC50” value (tadpoles [1]) was “None”.

In the case of `C[C@]12CC[C@@H](O)C[C@@H]1CC[C@@H]1[C@@H]2C(=O)C[C@]2(C)/C(=C\C#N)CC[C@@H]12` [compound 4, [3α,5α,17(20)Z]-3-Hydroxy-11-oxopregn-17(20)-ene-21-nitrile], the EC50 (tadpoles [5]; read-out: Tadpole LSR EC50, loss of swimming reflex, literature values ref 15) is listed as 5.48 ± 0.2 µM and the EC50 (tadpoles [5]; read-out: tadpole LRR EC50, loss of righting reflex, literature values ref 15) is listed as 1.44 ± 0.2 µM.

In the case of `CC(=O)[C@H]1CC[C@H]2[C@@H]3CC[C@H]4C[C@H](O)CC[C@]4(C)[C@H]3CC[C@]12C` [compound 5, allopregnanolone], the EC50 (tadpoles [5]; read-out: Tadpole LSR EC50, loss of swimming reflex, literature values ref 46) is given as 5.5 ± 0.5 µM and the EC50 (tadpoles [5]; read-out: tadpole LRR EC50, loss of righting reflex, literature values ref 46) is given as 0.42 ± 0.04 µM.

For `CC(=O)[C@H]1CC[C@H]2[C@@H]3CC[C@H]4C[C@H](O)CC[C@]4(C)[C@H]3C(=O)C[C@]12C` [compound 6, alphaxalone], the “duration of LRR in mice” value (mice [6]; 8 mg/kg) is listed as “less than 1 min”, the “threshold dose for LRR in mice” value (mice [6]) is listed as 8 mg/kg and the EC50 (tadpoles [5]; read-out: Tadpole LSR EC50, loss of swimming reflex, literature values ref 48) is listed as 5.48 ± 0.11 µM. The EC50 (tadpoles [5]; read-out: tadpole LRR EC50, loss of righting reflex, literature values ref 48) was 1.12 ± 0.14 µM and the “duration of LRR in mice” value (mice [4]; 16 mg/kg) was “about 4 min”.
